Calls of active or inactive are those of the source. The rule behind the calls is not given here.
Assays:
[1] = molecular target: T1, Signal transducer and activator of transcription 1 (Mus musculus) (UniProt P42225); test: Inhibition of oligonucleotide [32P]-labelled 5'-AGCITCATTTCCCGTAAATCCCTA probe binding to STAT1 homodimer in mouse NIH3T3 nuclear extract at 10 uM preincubated for 30 mins followed by hSIE probe addition by EMSA analysis
T1 sequence (whole entry): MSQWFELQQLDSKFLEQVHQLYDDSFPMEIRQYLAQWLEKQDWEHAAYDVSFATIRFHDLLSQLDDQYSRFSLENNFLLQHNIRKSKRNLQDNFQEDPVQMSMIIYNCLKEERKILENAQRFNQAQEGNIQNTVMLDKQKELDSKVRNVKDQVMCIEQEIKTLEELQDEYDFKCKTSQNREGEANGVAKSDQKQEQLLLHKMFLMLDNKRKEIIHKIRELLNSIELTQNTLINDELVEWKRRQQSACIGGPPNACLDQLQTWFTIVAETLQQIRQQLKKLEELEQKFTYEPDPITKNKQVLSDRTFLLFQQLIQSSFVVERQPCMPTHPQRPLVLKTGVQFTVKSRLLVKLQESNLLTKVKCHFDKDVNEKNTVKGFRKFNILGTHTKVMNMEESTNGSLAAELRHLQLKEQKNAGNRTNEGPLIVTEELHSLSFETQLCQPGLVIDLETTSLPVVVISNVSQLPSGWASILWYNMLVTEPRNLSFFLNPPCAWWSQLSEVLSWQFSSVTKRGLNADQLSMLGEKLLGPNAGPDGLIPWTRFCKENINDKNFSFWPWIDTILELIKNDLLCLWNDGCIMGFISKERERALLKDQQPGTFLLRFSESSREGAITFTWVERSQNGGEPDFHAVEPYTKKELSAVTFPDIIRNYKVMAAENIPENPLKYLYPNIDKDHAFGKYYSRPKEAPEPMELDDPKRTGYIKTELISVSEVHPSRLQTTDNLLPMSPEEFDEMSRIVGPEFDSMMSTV

[2] = tested on: NIH3T3; test: Inhibition of oligonucleotide [32P]-labelled 5'-AGATTTCTAGGAATTCAA probe binding to STAT5 homodimer in mouse NIH3T3 nuclear extract at 10 uM preincubated for 30 mins followed by MGFe probe addition by EMSA analysis
[3] = tested on: MCF-10A; test: Cytotoxicity against human MCF-10A cells assessed as reduction in cell viability incubated for 72 hrs by CyQuant assay; format: cell-based
[4] = molecular target: Signal transducer and activator of transcription 3 (Mus musculus, UniProt P42227); test: Inhibition of oligonucleotide [32P]-labelled 5'-AGCITCATTTCCCGTAAATCCCTA probe binding to STAT3 SH2 domain in mouse NIH3T3/v-Src nuclear extract preincubated for 30 mins followed by hSIE probe addition by EMSA analysis; format: subcellular, Nucleus
Signal transducer and activator of transcription 3, sequence (P42227 whole entry, the tested form may be a part): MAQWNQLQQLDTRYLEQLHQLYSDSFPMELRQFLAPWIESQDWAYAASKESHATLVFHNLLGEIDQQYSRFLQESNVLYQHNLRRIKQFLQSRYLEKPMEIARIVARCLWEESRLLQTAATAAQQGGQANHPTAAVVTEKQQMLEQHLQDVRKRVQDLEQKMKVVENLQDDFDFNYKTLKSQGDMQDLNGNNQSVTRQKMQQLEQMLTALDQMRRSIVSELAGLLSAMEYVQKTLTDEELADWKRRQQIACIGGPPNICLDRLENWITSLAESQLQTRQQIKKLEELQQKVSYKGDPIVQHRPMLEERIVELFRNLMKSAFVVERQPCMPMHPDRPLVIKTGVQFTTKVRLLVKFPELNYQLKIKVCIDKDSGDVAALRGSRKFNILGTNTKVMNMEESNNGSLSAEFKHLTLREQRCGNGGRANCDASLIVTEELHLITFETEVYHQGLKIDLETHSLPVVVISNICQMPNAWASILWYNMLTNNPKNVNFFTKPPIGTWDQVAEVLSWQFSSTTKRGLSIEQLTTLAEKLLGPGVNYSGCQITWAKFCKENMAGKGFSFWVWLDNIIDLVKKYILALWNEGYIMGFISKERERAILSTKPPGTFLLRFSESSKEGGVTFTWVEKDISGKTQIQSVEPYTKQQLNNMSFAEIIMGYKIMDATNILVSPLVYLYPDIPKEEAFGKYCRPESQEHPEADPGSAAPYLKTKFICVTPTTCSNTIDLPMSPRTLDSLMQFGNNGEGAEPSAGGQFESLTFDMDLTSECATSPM

[5] = tested on: MDA-MB-231; test: Anticlonogenic activity against human MDA-MB-231 cells assessed as inhibition of colony formation at 0.5 to 1 uM incubated for 4 hrs by crystal violet staining based assay; format: functional, cell-based; conditions: dose 0.5-1 µM
Method in brief: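 MDA-MB-231 cells seeded as single-cell cultures (250 cells per well), treated once the next day with compound at 0–1 μM and grown until large colonies were visible. Colonies stained with crystal violet for 4 h and photographed. Three independent determinations.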

[6] = tested on: MDA-MB-468; test: Antiproliferative activity against human MDA-MB-468 cells harbouring STAT3 assessed as reduction in cell viability incubated for 72 hrs by CyQuant assay; format: functional, cell-based; conditions: MDA-MB-468, 72 h
[7] = tested on: MCF7; test: Antiproliferative activity against human MCF7 cells assessed as reduction in cell viability incubated for 72 hrs by CyQuant assay; format: functional, cell-based; conditions: MCF7, 72 h
[8] = tested on: MDA-MB-231; test: Antiproliferative activity against human MDA-MB-231 cells assessed as reduction in cell viability incubated for 72 hrs by CyQuant assay; format: functional, cell-based; conditions: MDA-MB-231, 72 h
[9] = tested on: MDA-MB-231; test: Antiproliferative activity against human MDA-MB-231 cells harbouring STAT3 assessed as reduction in cell viability at upto 10 uM incubated for 72 hrs by CyQuant assay; format: functional, cell-based; conditions: MDA-MB-231, 72 h

Row | EC50 [6] [µM] | EC50 [7] [µM] | EC50 [8] [µM] | Compound | EC50 [3] [µM] | also measured
1 | 3.8 | 6.2 | 1.4 | O=C([C@H]1CCN1S(=O)(=O)c1c(F)c(F)c(F)c(F)c1F)N(Cc1ccc(C2CCCCC2)cc1)c1ccc2c(=O)[nH]ccc2c1 | 5.3 | 
2 |  |  | 1.8 | COC(=O)c1ccc(N(Cc2ccc(C3CCCCC3)cn2)C(=O)[C@H]2CCN2S(=O)(=O)c2c(F)c(F)c(F)c(F)c2F)cc1O |  | 
3 | 3.9 |  | 6.7 | CONC(=O)c1ccc(N(Cc2ccc(C3CCCCC3)cn2)C(=O)[C@H]2CCN2S(=O)(=O)c2c(F)c(F)c(F)c(F)c2F)cc1O |  | 
4 | 2.1 | > 10 | 4 | O=C(NO)c1ccc(N(Cc2ccc(C3CCOCC3)cc2)C(=O)[C@H]2CCN2S(=O)(=O)c2c(F)c(F)c(F)c(F)c2F)cc1 | 4.3 | 
5 | 1.1 | 4.5 | 1.6 | O=C([C@H]1CCN1S(=O)(=O)c1c(F)c(F)c(F)c(F)c1F)N(Cc1ccc(C2CCCCC2)cc1)c1ccc2c(=O)[nH]ncc2c1 | 4.6 | 
6 |  | 2.8 | 2.3 | Cn1ccc2cc(N(Cc3ccc(C4CCCCC4)cn3)C(=O)[C@H]3CCN3S(=O)(=O)c3c(F)c(F)c(F)c(F)c3F)ccc2c1=O | 4.4 | 
7 |  | 13.8 |  | COc1ccc(S(=O)(=O)Nc2cc(-c3c(O)ccc4ccccc34)c(O)c3ccccc23)cc1 [C-188-9] |  | EC50 [9]: 25.7 µM
8 |  |  | 2 | COC(=O)c1ccc(N(Cc2ccc(C3CCCCC3)nc2)C(=O)[C@H]2CCN2S(=O)(=O)c2c(F)c(F)c(F)c(F)c2F)cc1O |  | 
9 | 6.4 | 9.7 | 5.1 | O=C(NO)c1ccc(N(Cc2ccc(C3CCCCC3)cc2)C(=O)[C@H]2CCN2S(=O)(=O)c2c(F)c(F)c(F)c(F)c2F)cc1O | 7.5 | inhibition [1]: Active; inhibition [2]: Active
10 | 1.8 | 7.2 | 3.1 | O=C(NO)c1ccc(N(Cc2ccc(C3CCCC3)cc2)C(=O)[C@H]2CCN2S(=O)(=O)c2c(F)c(F)c(F)c(F)c2F)cc1 | 7.3 | 
11 |  | 6.8 | 5 | O=C(NO)c1ccc(N(Cc2ccc(C3CCCCC3)cc2)C(=O)[C@H]2CCN2S(=O)(=O)c2c(F)c(F)c(F)c(F)c2F)cc1 | 7.9 | 

More lines, now with the values behind:

Row | Compound | EC50 [6] [µM] | EC50 [7] [µM] | EC50 [8] [µM] | EC50 [3] [µM] | also measured
12 | O=C(O)c1ccc(N(Cc2ccc(C3CCCC3)cc2)C(=O)[C@H]2CCN2S(=O)(=O)c2c(F)c(F)c(F)c(F)c2F)cc1O |  |  |  |  | inhibition [1]: Active; inhibition [2]: Active
13 | COC(=O)c1ccc(N(Cc2cnc(C3CCCCC3)cn2)C(=O)[C@H]2CCN2S(=O)(=O)c2c(F)c(F)c(F)c(F)c2F)c(F)c1 | 1.4 | 8.9 |  | 4 | IC50 [4]: > 10 µM; inhibition [5]: Active
14 | O=C1NCc2cc(N(Cc3ccc(C4CCCCC4)cn3)C(=O)[C@H]3CCN3S(=O)(=O)c3c(F)c(F)c(F)c(F)c3F)c(F)cc21 |  |  | 2 |  | 
15 | O=C(NO)c1cc(F)c(N(Cc2ccc(C3CCOCC3)cc2)C(=O)[C@H]2CCN2S(=O)(=O)c2c(F)c(F)c(F)c(F)c2F)cc1O |  |  | 5.1 |  | 
16 | O=C(O)c1ccc(N(Cc2ccc(C3CCCCC3)nc2)C(=O)[C@H]2CCN2S(=O)(=O)c2c(F)c(F)c(F)c(F)c2F)cc1O |  |  |  |  | inhibition [1]: Active; inhibition [2]: Active
17 | COC(=O)c1ccc(N(Cc2ccc(C3CCCCC3)cc2)C(=O)[C@H]2CCN2S(=O)(=O)c2c(F)c(F)c(F)c(F)c2F)c(F)c1 |  |  | 4.4 |  | IC50 [4]: > 4 µM; inhibition [1]: Active; inhibition [2]: Active
18 | O=C1NCc2cc(N(Cc3ccc(C4CCCCC4)cn3)C(=O)[C@H]3CCN3S(=O)(=O)c3c(F)c(F)c(F)c(F)c3F)ccc21 |  |  | 2 |  | 
19 | O=C([C@H]1CCN1S(=O)(=O)c1c(F)c(F)c(F)c(F)c1F)N(Cc1ccc(C2CCCCC2)cc1)c1cc2[nH]ncc2cc1F |  | 9.4 | 2.4 | 8.1 | 
20 | O=C(O)c1cc(F)c(N(Cc2ccc(C3CCCCC3)cc2)C(=O)[C@H]2CCN2S(=O)(=O)c2c(F)c(F)c(F)c(F)c2F)cc1O |  |  |  |  | inhibition [1]: Active; inhibition [2]: Active
21 | O=C(NO)c1ccc(N(Cc2ccc(C3CCCCC3)cc2)C(=O)[C@H]2CCN2S(=O)(=O)c2c(F)c(F)c(F)c(F)c2F)c(F)c1 |  |  |  |  | inhibition [1]: Active; inhibition [2]: Active
22 | O=C([C@H]1CCN1S(=O)(=O)c1c(F)c(F)c(F)c(F)c1F)N(Cc1cnc(C2CCCCC2)cn1)c1ccc2c(=O)[nH]cnc2c1 |  |  | 4.2 |  | 
23 | O=C([C@H]1CCN1S(=O)(=O)c1c(F)c(F)c(F)c(F)c1F)N(Cc1ccc(C2CCCCC2)cn1)c1ccc2c(=O)[nH]cnc2c1 | 1.5 | 3.6 | 3.3 | 4 | 
24 | O=C(O)c1ccc(N(Cc2ccc(C3CCCCC3)cn2)C(=O)[C@H]2CCN2S(=O)(=O)c2c(F)c(F)c(F)c(F)c2F)cn1 |  |  |  |  | IC50 [4]: > 2 µM
25 | O=C([C@H]1CCN1S(=O)(=O)c1c(F)c(F)c(F)c(F)c1F)N(Cc1cnc(C2CCCCC2)cn1)c1ccc2c(=O)[nH]ncc2c1 |  |  | 4.8 |  | 
26 | O=C([C@H]1CCN1S(=O)(=O)c1c(F)c(F)c(F)c(F)c1F)N(Cc1ccc(C2CCCCC2)cn1)c1ccc2nn[nH]c2c1 | 5.1 |  | 6.6 |  | 
27 | O=C(O)c1coc(N(Cc2ccc(C3CCCCC3)cc2)C(=O)[C@H]2CCN2S(=O)(=O)c2c(F)c(F)c(F)c(F)c2F)n1 |  |  |  |  | IC50 [4]: > 5 µM
28 | O=C(O)c1ccc(N(Cc2ccc(C3CCOCC3)cc2)C(=O)[C@H]2CCN2S(=O)(=O)c2c(F)c(F)c(F)c(F)c2F)cc1O |  |  |  |  | inhibition [1]: Active; inhibition [2]: Active
29 | O=C(O)c1ccc(N(Cc2ccc(C3CCOCC3)nc2)C(=O)[C@H]2CCN2S(=O)(=O)c2c(F)c(F)c(F)c(F)c2F)cc1O |  |  |  |  | inhibition [1]: Active; inhibition [2]: Active
30 | COC(=O)c1ccc(N(Cc2ccc(C3CCCCC3)cc2)C(=O)[C@H]2CCN2S(=O)(=O)c2c(F)c(F)c(F)c(F)c2F)cc1O |  |  | 2.7 |  | IC50 [4]: > 4 µM; inhibition [1]: Active; inhibition [2]: Active
31 | O=C(NO)c1ccc(N(Cc2ccc(C3CCCCC3)cn2)C(=O)[C@H]2CCN2S(=O)(=O)c2c(F)c(F)c(F)c(F)c2F)cc1O | 6.2 |  |  |  | 
32 | O=C(NO)c1ccc(N(Cc2cnc(C3CCCCC3)cn2)C(=O)[C@H]2CCN2S(=O)(=O)c2c(F)c(F)c(F)c(F)c2F)cc1O | 5.1 |  | 5.2 |  | 
33 | O=C([C@H]1CCN1S(=O)(=O)c1c(F)c(F)c(F)c(F)c1F)N(Cc1ccc(C2CCCCC2)cn1)c1ccc2c(=O)[nH]ccc2c1 | 2 | 2.2 | 1.2 | 2.7 | 
34 | Cn1cnc2cc(N(Cc3ccc(C4CCCCC4)cn3)C(=O)[C@H]3CCN3S(=O)(=O)c3c(F)c(F)c(F)c(F)c3F)ccc2c1=O | 2.2 | 3.2 | 2.1 | 4.7 | 
35 | O=C(NO)c1ccc(N(Cc2ccc(C3CCCCC3)cn2)C(=O)[C@H]2CCN2S(=O)(=O)c2c(F)c(F)c(F)c(F)c2F)c(F)c1 | 4.2 |  | 5.8 |  | 
36 | O=C([C@H]1CCN1S(=O)(=O)c1c(F)c(F)c(F)c(F)c1F)N(Cc1ccc(C2CCCCC2)cn1)c1cc2[nH]ncc2cc1F | 3.2 | 4.8 | 2.3 | 4.9 | 
37 | NC(=O)c1ccc(N(Cc2ccc(C3CCCCC3)cn2)C(=O)[C@H]2CCN2S(=O)(=O)c2c(F)c(F)c(F)c(F)c2F)cc1O | 2.6 | 4.6 | 2.9 | 7.2 | 
38 | O=C([C@H]1CCN1S(=O)(=O)c1c(F)c(F)c(F)c(F)c1F)N(Cc1cnc(C2CCCCC2)cn1)c1cc2[nH]ncc2cc1F | 2 | 4.6 | 2 | 3.2 | 
39 | O=C([C@H]1CCN1S(=O)(=O)c1c(F)c(F)c(F)c(F)c1F)N(Cc1cnc(C2CCCCC2)cn1)c1ccc2nn[nH]c2c1 | 2.3 |  | 2.1 |  | 

— ChEMBL document CHEMBL4706639, “Discovery of Novel Azetidine Amides as Potent Small-Molecule STAT3 Inhibitors” (J Med Chem, 2021)
